Assay results taken from ChEMBL document CHEMBL1781909, “Potent mGluR5 antagonists: pyridyl and thiazolyl-ethynyl-3,5-disubstituted-phenyl series” (Bioorg Med Chem Lett, 2011).

What was measured:
[1] = target: T1, Metabotropic glutamate receptor 5 (Rattus norvegicus, UniProt P31424); experiment: Displacement of [3H]methoxy-PEPY from rat mGluR5 expressed in human HEK-293 cells by liquid scintillation counting; type: cell-based, HEK293
Summary of the method: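 Membranes from stable rat mGluR5-HEK293A cells (10 µg/well) incubated with 2 nM [3H]methoxy-PEPY in 50 mM Tris/0.9% NaCl, pH 7.4, with or without compound, 1 h at room temperature with shaking. Filtered on GF/B, washed three times, counted by liquid scintillation. Ki derived from fitted IC50; three experiments in duplicate.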

[2] = target: T1, Metabotropic glutamate receptor 5; experiment: Antagonist activity at rat mGluR5 expressed in human HEK-293 cells assessed as inhibition of glutamate-induced intracellular calcium mobilization; type: functional, cell-based, HEK293
[3] = Octanol-phosphate buffer partition coefficient, log D of the compound at pH 7.4; type: physicochemical
Summary of the method: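 Log D measured as partition of the [123I]-labelled compound between octanol and phosphate buffer pH 7.4.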

Rattus norvegicus = experiment: Analgesic activity in ip dosed rat post-operative pain model; type: functional

T1 sequence (P31424 whole entry): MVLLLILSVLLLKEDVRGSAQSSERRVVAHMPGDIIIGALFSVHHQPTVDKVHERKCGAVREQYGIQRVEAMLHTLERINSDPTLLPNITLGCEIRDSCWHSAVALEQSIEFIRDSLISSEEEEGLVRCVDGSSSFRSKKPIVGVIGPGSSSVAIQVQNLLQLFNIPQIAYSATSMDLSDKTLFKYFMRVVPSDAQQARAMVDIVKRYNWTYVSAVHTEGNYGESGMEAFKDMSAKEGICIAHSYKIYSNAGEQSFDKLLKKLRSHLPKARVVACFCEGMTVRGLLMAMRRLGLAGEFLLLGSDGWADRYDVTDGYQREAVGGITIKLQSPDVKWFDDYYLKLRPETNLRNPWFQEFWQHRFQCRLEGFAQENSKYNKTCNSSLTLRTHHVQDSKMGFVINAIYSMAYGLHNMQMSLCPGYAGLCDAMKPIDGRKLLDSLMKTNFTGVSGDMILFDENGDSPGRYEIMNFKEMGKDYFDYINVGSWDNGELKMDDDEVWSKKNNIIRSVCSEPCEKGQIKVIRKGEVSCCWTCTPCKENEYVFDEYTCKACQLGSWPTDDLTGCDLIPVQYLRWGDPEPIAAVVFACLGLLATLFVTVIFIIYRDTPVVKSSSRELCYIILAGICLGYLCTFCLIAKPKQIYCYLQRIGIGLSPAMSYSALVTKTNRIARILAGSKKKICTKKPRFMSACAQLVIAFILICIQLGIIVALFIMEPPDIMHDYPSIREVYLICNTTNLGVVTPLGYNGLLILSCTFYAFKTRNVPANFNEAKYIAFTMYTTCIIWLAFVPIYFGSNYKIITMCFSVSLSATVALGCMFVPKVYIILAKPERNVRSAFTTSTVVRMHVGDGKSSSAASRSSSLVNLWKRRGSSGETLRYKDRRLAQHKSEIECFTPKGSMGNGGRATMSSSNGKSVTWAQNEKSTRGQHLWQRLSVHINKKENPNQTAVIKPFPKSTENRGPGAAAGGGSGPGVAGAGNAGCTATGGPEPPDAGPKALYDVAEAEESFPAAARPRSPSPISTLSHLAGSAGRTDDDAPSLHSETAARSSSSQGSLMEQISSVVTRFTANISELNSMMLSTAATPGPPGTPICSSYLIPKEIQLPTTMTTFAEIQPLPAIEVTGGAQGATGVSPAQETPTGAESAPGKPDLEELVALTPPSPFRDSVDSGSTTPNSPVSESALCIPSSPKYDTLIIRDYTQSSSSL

Cc1nc(C#Cc2cc(C#N)cc([N+](=O)[O-])c2)cs1
Ki [1]: 0.36 nM | IC50 [2]: 2.63 nM

Cc1nc(C#Cc2cc(Br)cc([N+](=O)[O-])c2)cs1
Ki [1]: 0.93 nM | IC50 [2]: 0.73 nM

N#Cc1cc(I)cc(C#Cc2ccccn2)c1
IC50 [2]: 0.66 nM

Cc1nc(C#Cc2cc(Cl)cc(C#N)c2)cs1
Ki [1]: 0.127 nM | IC50 [2]: 1.61 nM

Cc1nc(C#Cc2cc(Br)cc(C#N)c2)cs1
Ki [1]: 0.106 nM | IC50 [2]: 1.06 nM

Cc1nc(C#Cc2cc(I)cc(C#N)c2)cs1
Ki [1]: 2.14 nM | IC50 [2]: 1.05 nM

Cc1nc(C#Cc2cc(F)cc([N+](=O)[O-])c2)cs1
Ki [1]: 0.3 nM | IC50 [2]: 0.61 nM

Cc1nc(C#Cc2cc(I)cc([N+](=O)[O-])c2)cs1
Ki [1]: 1.84 nM | IC50 [2]: 1.75 nM

Cc1nc(C#Cc2cc(F)cc(Br)c2)cs1
Ki [1]: 1.06 nM | IC50 [2]: 1.11 nM

Cc1nc(C#Cc2cc(Br)cc(Br)c2)cs1
Ki [1]: 0.69 nM | IC50 [2]: 1.45 nM

Cc1cccc(C#Cc2cc(C#N)cc([N+](=O)[O-])c2)n1
IC50 [2]: 3.68 nM

Cc1cccc(C#Cc2cc(Br)cc([N+](=O)[O-])c2)n1
IC50 [2]: 0.63 nM

Cc1cccc(C#Cc2cc(Cl)cc(C#N)c2)n1
IC50 [2]: 1.22 nM

Cc1cccc(C#Cc2cc(F)cc(C#N)c2)n1
IC50 [2]: 1.22 nM

Cc1cccc(C#Cc2cc(I)cc(C#N)c2)n1
IC50 [2]: 0.71 nM

Cc1ccc(C#Cc2cc(C#N)cc([N+](=O)[O-])c2)nc1
IC50 [2]: 2.64 nM

Cc1ccc(C#Cc2cc(Br)cc([N+](=O)[O-])c2)nc1
IC50 [2]: 7.36 nM

Cc1ccc(C#Cc2cc(Cl)cc(C#N)c2)nc1
IC50 [2]: 1.22 nM

Cc1ccc(C#Cc2cc(F)cc(C#N)c2)nc1
IC50 [2]: 0.32 nM

Cc1ccc(C#Cc2cc(Br)cc(C#N)c2)nc1
IC50 [2]: 1.02 nM

N#Cc1cc(C#Cc2ccccn2)cc([N+](=O)[O-])c1
IC50 [2]: 1.32 nM

O=[N+]([O-])c1cc(Br)cc(C#Cc2ccccn2)c1
IC50 [2]: 0.39 nM

N#Cc1cc(Cl)cc(C#Cc2ccccn2)c1
IC50 [2]: 1.03 nM

O=[N+]([O-])c1cc(F)cc(C#Cc2ccccn2)c1
IC50 [2]: 0.66 nM

O=[N+]([O-])c1cc(I)cc(C#Cc2ccccn2)c1
IC50 [2]: 2.09 nM

Cc1cccc(C#Cc2cc([123I])cc(C#N)c2)n1
logD [3]: 2.3

Cc1nc(C#Cc2cc(F)cc(C#N)c2)cs1
Ki [1]: 0.36 nM | IC50 [2]: 1.89 nM

Cc1cccc(C#Cc2ccccc2)n1
ED50 (Rattus norvegicus): 15 mg/kg
